Laboratory results: ChEMBL document CHEMBL1123476, “Synthesis of congeners and prodrugs of the benzene maleimide photoadduct mitindomide as potential antitumor agents. 2” (J Med Chem, 1986)
Values joined by “and” are separate entries in the source; they are usually repeats but may differ in a detail not shown here. Equal entries are not always repeated.

Columns and labels:
[1] = system: P388; assay: (§1) Antitumor activity in P-388 lymphocytic leukemia system at 100 mg/kg dose levels per injection.; type: functional, Mus musculus
Outline: (§2)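 P-388 leukemia in animals, Q01D×09 schedule: dose given daily for 9 days, in mg/kg per injection. Read-outs are survivors on day 4 (live/total animals), body-weight difference test minus control (g), and % T/C (median lifetime of treated ÷ median lifetime of controls × 100). Some compounds were tested in independent runs at different times.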

[2] = system: P388; assay: (§3) Antitumor activity in P-388 lymphocytic leukemia system at 50 mg/kg dose levels per injection.; type: functional, Mus musculus; outline: as §2
[3] = system: P388; assay: as §3; type: functional, Mus musculus; remark: listed apart in the source
Outline: (§4)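 P-388 leukemia in vivo, dosed Q01D×09 (one injection daily for 9 days, mg/kg per injection). Activity is %T/C, the median lifetime of treated animals divided by that of controls, ×100. Live animals on day 4 were counted against the total (survivors day 4). Repeat tests were done independently at different times.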

[4] = system: P388; assay: Compound was tested for antitumor activity in P-388 lymphocytic leukemia system at 200 mg/kg dose levels per injection.; type: functional, organism-based; set-up: dose 200 mg/kg; conditions: Mus musculus; outline: as §4
[5] = Solubility was determined; INS= less than 0.1; type: physicochemical
[6] = system: P388; assay: Antitumor activity in P-388 lymphocytic leukemia system and the difference in body weight was calculated at 200 mg/kg dose levels per injection.; type: functional, Mus musculus
[7] = system: P388; assay: Antitumor activity in P-388 lymphocytic leukemia system at 25 mg/kg dose levels per injection; type: functional, Mus musculus; outline: as §4
[8] = system: P388; assay: Antitumor activity in P-388 lymphocytic leukemia system and the difference in body weight was calculated at 25 mg/kg dose levels per injection.; type: functional, Mus musculus
[9] = system: P388; assay: as §1; type: functional, Mus musculus; outline: as §4; remark: listed apart in the source
[10] = system: P388; assay: Compound was tested for antitumor activity in P-388 lymphocytic leukemia system at 200 mg/kg dose levels per injection; 3/6; type: functional, Mus musculus; outline: as §2
[11] = system: P388; assay: Compound was tested for antitumor activity in P-388 lymphocytic leukemia system at 50 mg/kg dose levels per injection; 6/6; type: functional, Mus musculus; outline: as §2
[12] = system: P388; assay: Compound was tested for antitumor activity in P-388 lymphocytic leukemia system at 200 mg/kg dose levels per injection; 4/6; type: functional, Mus musculus; outline: as §2
[13] = system: P388; assay: Antitumor activity in P-388 lymphocytic leukemia system and the difference in body weight calculated at 100 mg/kg dose levels per injection.; type: functional, Mus musculus
[14] = system: P388; assay: Antitumor activity in P-388 lymphocytic leukemia system at 25 mg/kg dose levels per injection.; type: functional, Mus musculus; outline: as §2
[15] = system: P388; assay: Antitumor activity in P-388 lymphocytic leukemia system and the difference in body weight was calculated at 50 mg/kg dose levels per injection.; type: functional, Mus musculus
[16] = system: P388; assay: Compound was tested for antitumor activity in P-388 lymphocytic leukemia system at 100 mg/kg dose levels per injection; Toxic; type: functional, organism-based; set-up: dose 100 mg/kg; conditions: Mus musculus; outline: as §4
[17] = system: P388; assay: Compound was tested for antitumor activity in P-388 lymphocytic leukemia system at 12.5 mg/kg dose levels per injection; 6/6; type: functional, Mus musculus; outline: as §2
[18] = system: P388; assay: Compound was tested for antitumor activity in P-388 lymphocytic leukemia system at 100 mg/kg dose levels per injection; 3/6; type: functional, Mus musculus; outline: as §2
[19] = system: P388; assay: Compound was tested for antitumor activity in P-388 lymphocytic leukemia system at 200 mg/kg dose levels per injection; 0/6; type: functional, Mus musculus; outline: as §2
[20] = system: P388; assay: Compound was tested for antitumor activity in P-388 lymphocytic leukemia system and the difference in body weight was calculated at 12.5 mg/kg dose levels per injection; type: functional, Mus musculus
[21] = Solubility was determined; type: physicochemical
[22] = system: P388; assay: Compound was tested for antitumor activity in P-388 lymphocytic leukemia system at 12.5 mg/kg dose levels per injection; type: functional, Mus musculus; outline: as §4
[23] = system: P388; assay: Compound was tested for antitumor activity in P-388 lymphocytic leukemia system at 100 mg/kg dose levels per injection; 0/6; type: functional, Mus musculus; outline: as §2
[24] = system: P388; assay: Compound was tested for antitumor activity in P-388 lymphocytic leukemia system at 68.8 mg/kg dose levels per injection; type: functional, Mus musculus; outline: as §4
[25] = system: P388; assay: Compound was tested for antitumor activity in P-388 lymphocytic leukemia system at 24.8 mg/kg dose levels per injection; type: functional, Mus musculus; outline: as §4
[26] = system: P388; assay: Compound was tested for antitumor activity in P-388 lymphocytic leukemia system at 68.8 mg/kg dose levels per injection; 6/6; type: functional, Mus musculus; outline: as §2
[27] = system: P388; assay: Compound was tested for antitumor activity in P-388 lymphocytic leukemia system at 114.7 mg/kg dose levels per injection; 2/6; type: functional, Mus musculus; outline: as §2
[28] = system: P388; assay: Compound was tested for antitumor activity in P-388 lymphocytic leukemia system and the difference in body weight was calculated at 114.7 mg/kg dose levels per injection; type: functional, Mus musculus
[29] = system: P388; assay: Compound was tested for antitumor activity in P-388 lymphocytic leukemia system. The difference in body weight was calculated at 24.8 mg/kg dose levels per injection; type: functional, Mus musculus
[30] = system: P388; assay: Compound was tested for antitumor activity in P-388 lymphocytic leukemia system and the difference in body weight was calculated at 41.3 mg/kg dose levels per injection; type: functional, Mus musculus
[31] = system: P388; assay: Compound was tested for antitumor activity in P-388 lymphocytic leukemia system at 41.3 mg/kg dose levels per injection; type: functional, Mus musculus; outline: as §4
[32] = system: P388; assay: Compound was tested for antitumor activity in P-388 lymphocytic leukemia system and the difference in body weight was calculated at 68.8 mg/kg dose levels per injection; type: functional, Mus musculus
[33] = system: P388; assay: Compound was tested for antitumor activity in P-388 lymphocytic leukemia system at 41.3 mg/kg dose levels per injection; 6/6; type: functional, Mus musculus; outline: as §2
[34] = system: P388; assay: Compound was tested for antitumor activity in P-388 lymphocytic leukemia system at 24.8 mg/kg dose levels per injection; 6/6; type: functional, Mus musculus; outline: as §2
[35] = system: P388; assay: Compound was tested for antitumor activity in P-388 lymphocytic leukemia system at 191.2 mg/kg dose levels per injection; 0/6; type: functional, Mus musculus; outline: as §2
[36] = system: P388; assay: Compound was tested for antitumor activity in P-388 lymphocytic leukemia system at 50 mg/kg dose levels per injection;6/6; type: functional, Mus musculus; outline: as §2
[37] = system: P388; assay: Compound was tested for antitumor activity in P-388 lymphocytic leukemia system. at 200 mg/kg dose levels per injection; Toxic; type: functional, organism-based; set-up: dose 200 mg/kg; conditions: Mus musculus; outline: as §4
[38] = system: P388; assay: Compound was tested for antitumor activity in P-388 lymphocytic leukemia system at 200 mg/kg dose levels per injection; 5/6; type: functional, Mus musculus; outline: as §2

For `O=C1C2C3C=CC(C2C(=O)N1CN1CCOCC1)C1C2C(=O)N(CN4CCOCC4)C(=O)C2C31` (stereo unspecified), the “Survivors at day 4” value [1] was 6, the “Survivors at day 4” value [2] was 6 and the T/C ([3]; 50 mg/kg) was 148% and 141%. The T/C [4] was “Toxic”, the Solubility [5] was “Insoluble” and the Weight difference ([6]; 200 mg/kg) was -6.2 g and -5.9 g. The T/C ([7]; 25 mg/kg) was 120% and 125%, the Weight difference ([8]; 25 mg/kg) was -1 g and -0.9 g and the T/C ([9]; 100 mg/kg) was 120% and 174%. For the same molecule, the “Survivors at day 4” value [10] was 3, the “Survivors at day 4” value [11] was 6 and the “Survivors at day 4” value [12] was 4. The Weight difference ([13]; 100 mg/kg) was -4.8 g and -3.9 g, the “Survivors at day 4” value [14] was 6 and the Weight difference ([15]; 50 mg/kg) was -1.7 g and -1.5 g.
For `O=C1C2C3C=CC(C2C(=O)N1CO)C1C2C(=O)N(CO)C(=O)C2C31` (stereo unspecified), the “Survivors at day 4” value [2] was 6, the T/C ([3]; 50 mg/kg) was 195% and 208% and the T/C [4] was “Toxic”. The T/C [16] was “Toxic”, the “Survivors at day 4” value [17] was 6 and the “Survivors at day 4” value [18] was 3. For the same molecule, the T/C ([7]; 25 mg/kg) was 140% and 157%, the Weight difference ([8]; 25 mg/kg) was -2.5 g and -3.3 g and the “Survivors at day 4” value [19] was 0. It also gave a Weight difference [20] of -0.7 g, a Solubility [21] of 0.8% and a Weight difference [13] of -8.2 g. The “Survivors at day 4” value [14] was 6, the T/C [22] was 105% and the “Survivors at day 4” value [23] was 0. For the same molecule, the Weight difference ([15]; 50 mg/kg) was -5.6 g and -6.5 g.
For `CN1CCN(CN2C(=O)C3C4C=CC(C3C2=O)C2C3C(=O)N(CN5CCN(C)CC5)C(=O)C3C42)CC1.Cl` (stereo unspecified), the T/C [24] was 172%, the T/C [25] was 113% and the “Survivors at day 4” value [26] was 6. The “Survivors at day 4” value [27] was 2, the Weight difference [28] was -5.9 g and the Weight difference [29] was 1.2 g. The Weight difference [30] was -1.8 g, the T/C [31] was 130% and the Weight difference [32] was -4.6 g. For the same molecule, the “Survivors at day 4” value [33] was 6, the “Survivors at day 4” value [34] was 6 and the “Survivors at day 4” value [35] was 0.
For `O=C1C2C3CCC(C2C(=O)N1CO)C1C2C(=O)N(CO)C(=O)C2C31` (stereo unspecified), the “Survivors at day 4” value [1] was 6, the T/C [3] was 145% and the “Survivors at day 4” value [36] was 6. For the same molecule, the Weight difference [6] was -4.7 g, the T/C [7] was 102% and the Weight difference [8] was 0.1 g. The T/C [9] was 205%, the Solubility [21] was 1% and the T/C [37] was “Toxic”. The Weight difference [13] was -3.3 g, the “Survivors at day 4” value [14] was 6 and the “Survivors at day 4” value [38] was 5. It also gave a Weight difference [15] of -1.8 g.
